The values that follow come from ChEMBL document CHEMBL3352721, “Identification, optimization, and pharmacology of acylurea GHS-R1a inverse agonists” (J Med Chem, 2014).

Structures are written as SMILES. pIC50: −log10 of the molar value. ≈ marks a conversion by molar mass, not a printed value.

In data set [1] the target is Growth hormone secretagogue receptor type 1 (Homo sapiens, UniProt Q92847). Put plainly: Displacement of [125I]human ghrelin from human GHS-R1a expressed in HEK cell membranes after 60 mins by gamma counting method. Also noted: species or system HEK293.
Chain of Growth hormone secretagogue receptor type 1 (Q92847 whole entry): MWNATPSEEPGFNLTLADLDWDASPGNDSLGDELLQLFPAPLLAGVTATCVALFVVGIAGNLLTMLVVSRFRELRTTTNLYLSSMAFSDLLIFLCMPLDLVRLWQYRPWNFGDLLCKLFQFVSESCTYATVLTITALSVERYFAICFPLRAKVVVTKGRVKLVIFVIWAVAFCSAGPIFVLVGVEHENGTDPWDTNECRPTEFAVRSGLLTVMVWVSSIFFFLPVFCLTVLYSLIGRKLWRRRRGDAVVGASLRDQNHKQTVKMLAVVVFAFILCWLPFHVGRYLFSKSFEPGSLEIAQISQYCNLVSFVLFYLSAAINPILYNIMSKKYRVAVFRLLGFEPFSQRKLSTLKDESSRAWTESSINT
Data set [2] can be described thus: Lipophilicity, logD of the compound. In kind it is physicochemical. Conditions: octanol/water.
Data set [3] has as its system MDR1. Put plainly: Apparent permeability in MDCK cells expressing MDR1 at 10 uM assessed as apical to basolateral side transport. Type of data set: ADME, cell-based, Canis lupus familiaris. Conditions: dog. The method in brief: (§1)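 MDCK-MDR1 monolayers incubated with compound at 10 µM; permeability measured in both A→B and B→A directions, giving Papp A-B (x10^6 cm/s) and the efflux ratio.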

For data set [4], the system named is MDR1. The data set can be described thus: Efflux ratio in MDCK cells expressing MDR1 at 10 uM. In kind it is ADME, cell-based, Canis lupus familiaris. Conditions: dog. The method in brief: as §1
A short description of data set [5]: Cmax in CD1 mouse at 2 mg/kg, po by LC-MS/MS method. Type of data set: ADME, organism-based. Also noted: dose 2 mg/kg, route oral. Conditions: in vivo. The method, boiled down:
(§2)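 Oral gavage in male HW rats, beagle dogs or CD-1 mice, vehicle Pluronic F127 in water. EDTA plasma was collected over 24 h and quantified by LC/MS/MS after acetonitrile precipitation. Cmax and bioavailability were obtained by non-compartmental analysis against IV data.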

Data set [6] can be described thus: Cmax in Han-Wistar rat at 2 mg/kg, po by LC-MS/MS method. In kind it is ADME, organism-based. Also noted: dose 2 mg/kg, route oral. Conditions: in vivo. The method in brief: as §2
Data set [7] can be described thus: Ratio of drug level in homogenized brain to plasma in Han-Wistar rat measured 1 hr after iv bolus then iv infusion by LC-MS/MS method. Type of data set: ADME, organism-based. Conditions: read-out: BPR. The method, boiled down:
(§3)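 Brain:plasma ratio in homogenized brain 1 h after IV bolus followed by IV infusion. The free ratio used free fractions measured in plasma and brain (brain slice method or brain homogenate).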

Data set [8] is described as follows: Aqueous solubility at pH 7.4 under thermodynamic conditions. Type of data set: physicochemical. As to conditions: buffer, read-out: Therm_solubility. The method in brief: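 Thermodynamic solubility measured from solid samples in aqueous medium at pH 7.4.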
Data set [9] is described as follows: Ratio of free drug level in homogenized brain to plasma in Han-Wistar rat measured 1 hr after iv bolus then iv infusion by LC-MS/MS method. Type of data set: ADME, organism-based. As to conditions: read-out: BPR. The method in brief:
as §3

In data set [1], `CN1CCC(S(=O)(=O)c2ccc3nc(NC(=O)NC(=O)c4cc(-n5cccn5)ccc4Cl)sc3c2)CC1` had a pIC50 of 7.82. The same compound showed a logD in [2] of 2.5. For the same compound, the Papp A→B at 10 µM with MDR1 [3] was determined as 39 nm/s. The efflux ratio at 10 µM in the data set with MDR1 [4] was determined as 2.5. In data set [5], this compound gave a Cmax of 1.5 µM.

In data set [1], `CCN(CC)CCCS(=O)(=O)c1ccc2nc(NC(=O)NC(=O)c3cc(N4CCOCC4)ccc3Cl)sc2c1` had a pIC50 of 8.54. Besides, in data set [2], the logD amounted to 1.8. The Papp A→B at 10 µM in the data set on MDR1 [3] is 33 nm/s. The efflux ratio at 10 µM in the data set on MDR1 [4] is 5.5. In data set [6], this compound registered a Cmax of 9.4 µM. Also, the Kp at 1 h in data set [7] is less than 0.01.

Regarding `CS(=O)(=O)c1ccc2nc(NC(=O)NC(=O)c3ccccc3Cl)sc2c1`, in [1], the pIC50 was 6.92. The logD in data set [2] amounted to 2.5. Also, the solubility thermodynamic in [8] is less than 0.47 µM.

In [2], `CN1CCN(CCCS(=O)(=O)c2ccc3nc(NC(=O)NC(=O)c4cc(-n5cccn5)c(Cl)cc4Cl)sc3c2)CC1` came in with a logD of 2.3. Moreover, in the data set with MDR1 [3], the Papp A→B at 10 µM was determined as 4 nm/s. Also, the efflux ratio at 10 µM in the data set with MDR1 [4] was 55. In [6], the highest concentration (Cmax) was found to be 0.03 µM.

In data set [1], `CN1CCN(CCCS(=O)(=O)c2ccc3nc(NC(=O)NC(=O)c4cc(-n5cccn5)ccc4Cl)sc3c2)CC1` gave a pIC50 of 9.17. In data set [2], this compound returned a logD of 2. For the same compound, the Papp A→B at 10 µM with MDR1 [3] was 29 nm/s. In the data set on MDR1 [4], the efflux ratio at 10 µM is 7.6. Also, the Cmax in data set [6] was 1.2 µM. The Kp at 1 h in data set [7] is less than 0.03.

`CS(=O)(=O)c1ccc2nc(NC(=O)NC(=O)c3ccccc3Cl)oc2c1` gave a pIC50 in [1] of less than 5.00. The compound further showed a logD in data set [2] of 1.1. For the same compound, the solubility thermodynamic in [8] stood at 72 µM (≈ 28.4 µg/mL).

In [1], `CN1CCN(CCCS(=O)(=O)c2ccc3nc(NC(=O)NC(=O)c4cc5c(ccn5C)cc4Cl)sc3c2)CC1` showed a pIC50 of 9.24. In addition, the log distribution coefficient (logD) in data set [2] worked out at 2.8. Also, the apical-to-basolateral permeability (Papp A→B) at 10 µM in the data set on MDR1 [3] was found to be 39 nm/s. For the same compound, the efflux ratio at 10 µM in the data set with MDR1 [4] was 0.71. The highest level in data set [6] (Cmax) was 0.3 µM. In addition, the Kp at 1 h in data set [7] was determined as 0.049. The Kp uu at 1 h in data set [9] was 0.04.

Regarding `COc1ccc2nc(NC(=O)NC(=O)c3ccccc3Cl)sc2c1`, the pIC50 in data set [1] is 7.12. Further, the logD in [2] was greater than 4. In addition, the solubility thermodynamic in data set [8] was 0.78 µM (≈ 0.282 µg/mL).

With `COc1cc(Cl)c(C(=O)NC(=O)Nc2nc3ccc(S(=O)(=O)CCCN4CCN(C)CC4)cc3s2)cc1-n1cccn1`, the logD in data set [2] is 2.2. The apparent permeability from apical to basolateral (Papp A→B) at 10 µM in the data set on MDR1 [3] was 8.6 nm/s. For the same compound, the efflux ratio at 10 µM in the data set on MDR1 [4] is 46.

Take `CS(=O)(=O)c1ccc2sc(NC(=O)NC(=O)c3ccccc3Cl)nc2c1`: the negative logarithm of the IC50 (pIC50) in [1] is 5.33. In [2], this compound yielded a logD of 2.8. Moreover, the solubility thermodynamic in [8] amounted to 3 µM (≈ 1.23 µg/mL).

For `CN1CCC(S(=O)(=O)c2ccc3nc(NC(=O)NC(=O)c4cc(N5CCCC5)ccc4Cl)sc3c2)CC1`, in data set [1], the negative logarithm of the IC50 (pIC50) was 9.04. Besides, the logD in data set [2] was 3.1. The apical-to-basolateral permeability (Papp A→B) at 10 µM in the data set with MDR1 [3] was 110 nm/s. In the data set with MDR1 [4], the efflux ratio at 10 µM stood at 0.05. In data set [5], this compound registered a peak concentration (Cmax) of 5.8 µM.

On to `CN1CCN(CCCS(=O)(=O)c2ccc3nc(NC(=O)NC(=O)c4cc(-n5cccc5)ccc4Cl)sc3c2)CC1`, for which the pIC50 in [1] was 9.82. In [2], the log distribution coefficient (logD) came to 2.6. Besides, the Papp A→B at 10 µM in the data set with MDR1 [3] amounted to 3.7 nm/s. For the same compound, the efflux ratio at 10 µM in the data set on MDR1 [4] was 38. The compound further displayed a Cmax in data set [6] of 0.58 µM.

Turning to `CN1CCN(CCS(=O)(=O)c2ccc3nc(NC(=O)NC(=O)c4ccccc4Cl)sc3c2)CC1`, the logD in [2] was determined as 1.5. Besides, in [8], the solubility thermodynamic was determined as 240 µM (≈ 125 µg/mL).

As for `CN1CCN(CCCS(=O)(=O)c2ccc3nc(NC(=O)NC(=O)c4cc(N5CCCC5)c(C#N)cc4Cl)sc3c2)CC1`, in data set [1], the pIC50 was 9.62. The compound further registered a logD in data set [2] of 2.8.

In turn, `CCc1ccc(Cl)c(C(=O)NC(=O)Nc2nc3ccc(S(=O)(=O)CCCN4CCN(C)CC4)cc3s2)c1` gave a negative logarithm of the IC50 (pIC50) in data set [1] of 10.11. The compound also yielded a log distribution coefficient (logD) in data set [2] of 2.9. Besides, the Papp A→B at 10 µM with MDR1 [3] was 17 nm/s. For the same compound, in the data set with MDR1 [4], the efflux ratio at 10 µM came to 13. The maximum concentration (Cmax) in data set [6] was 1.5 µM. In data set [7], the Kp at 1 h is 0.036. Further, the Kp uu at 1 h in data set [9] amounted to 0.04.

In [2], `CN1CCN(CCCS(=O)(=O)c2ccc3nc(NC(=O)NC(=O)c4cccc(-n5cccn5)c4Cl)sc3c2)CC1` yielded a logD of 1.6. For the same compound, in the data set with MDR1 [3], the apparent permeability from apical to basolateral (Papp A→B) at 10 µM stood at 9.1 nm/s. Besides, the efflux ratio at 10 µM in the data set with MDR1 [4] amounted to 25. The Cmax in data set [6] turned out to be 0.012 µM.

For the compound `CN1CCCN(CCCS(=O)(=O)c2ccc3nc(NC(=O)NC(=O)c4ccccc4Cl)sc3c2)CC1`, the pIC50 in data set [1] was 8.38. In data set [2], this compound gave a log distribution coefficient (logD) of 1. For the same compound, the solubility thermodynamic in [8] was 340 µM (≈ 187 µg/mL). Moreover, the Papp A→B at 10 µM with MDR1 [3] worked out at 7 nm/s. Also, in the data set on MDR1 [4], the efflux ratio at 10 µM came out at 41.
